Test [1] is described as follows: Her2 expression decrease, cell viability multiplex – SKBR3 breast tumor cells, AlphaScreen, ATP viability, primary screen (AID 461;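 active means Her2 level under about 52% in both replicate screens, with viability over 70% of control, limit read from the data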;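 on Her2 level: lower value means less Her2 protein in the cells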;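 on viability: percent of carrier control wells set as 100% viability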). Conditions: SKBR3 Her2 protein level, 18-24 h, measured here: SKBR3 viability, ATP luminescence, at 10 µM.
Test [2] concerns the target Receptor tyrosine-protein kinase erbB-2 (Homo sapiens) (UniProt P04626). The test is described as above. To be noted: 18-24 h, at 10 µM, stronger effect = lower value.
Test [3] can be described thus: reduced viability of SK-BR-3 breast cancer cells – cell-based, 24 h, human, pilot screen (AID 572;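 active means viability at or below 10% of carrier control in both of two separate runs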;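 further: compound exposure lasted between 18 and 24 h rather than exactly 24 h; 100% = carrier-treated control wells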). To be noted: SK-BR-3 viability, CellTiter-Glo luminescence, at 10 µM, stronger effect = lower value.
The nature of test [4]: HUVEC growth inhibition – cell-based, human, primary screen (AID 575;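 active means viability at or below 30% in both replicate assays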;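 further: 100% = median of untreated cell wells with 0.1% DMSO on each plate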). Conditions: HUVEC proliferation, CellTiter-Glo luminescence, 72 h; at 10 µM; stronger effect = lower value. The method in brief: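 System – primary HUVEC, no more than 12 passages · Medium – Low-serum (2% FBS) EBM, supplemented · Times – 72 h exposure, 37 °C, 5% CO2, 30 min RT equilibration · Measured by – luminescent ATP assay · Read-out – % viability relative to median vehicle-well signal on each plate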
Background: Cellular ATP, detected with luciferase, serves as a proxy for viable cell number.

The nature of test [5]: H69AR cell proliferation blockers – human, duplicate replicates, primary screen (AID 580).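 Further: 100% = mean luminescence of untreated wells and 0% = no signal.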 To be noted: H69AR lung tumor cells viability, ATP luminescence, 72 h; at 10 µM; stronger effect = lower value.
Test [6] can be described thus: MRP1 drug-resistance reversers in H69AR cells – cell-based, doxorubicin co-treatment, pilot screen (AID 601;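 active means viability loss from added drug above about 55%, and viability with drug at most 40%, in both replicates, limit read from the data, passing the limit was not always enough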). Conditions: CellTiter-Glo, 72 h, at 10 µM; for differential viability (reversal): stronger effect = higher value.
Test [7] can be described thus: yeast transport mutant growth inhibition pilot in 384-well plates, post-Golgi transport modulator project (AID 636; in the data active means inhibition above about 31%). To be noted: absorbance 615 nm, about 18 h, stronger effect = higher value.
Test [8] is described as follows: growth suppression of yeast trafficking mutant, preliminary HTS, modulators of trafficking downstream of Golgi apparatus project, 1536-format plate, OD 615 nm (AID 637; in the data active means inhibition above about 30%). To be noted: yeast transport mutant growth, absorbance 615 nm, 18 h; stronger effect = higher value.
[9] abbreviates: H69AR cells + 2 uM doxorubicin, measured here: viability with 2 uM doxorubicin, stronger effect = lower value.
Where [10] appears, read: H69AR cells, compound alone cytotoxicity.

Results on 14 compounds are retold here after PubChem BioAssay.

SMILES strings stand for the structures. Activity calls are given as the source filed them.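 How the source made its calls, unless noted: active means viability at or under a set limit in both replicates, limit being median viability minus 3 SD (cut at about 48% in these data, passing the limit was not always enough); inconclusive means at or under the limit in just one replicate; inactive means at or above the limit in both replicates.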

Chain of Receptor tyrosine-protein kinase erbB-2 (Homo sapiens) (P04626 whole entry, looked up): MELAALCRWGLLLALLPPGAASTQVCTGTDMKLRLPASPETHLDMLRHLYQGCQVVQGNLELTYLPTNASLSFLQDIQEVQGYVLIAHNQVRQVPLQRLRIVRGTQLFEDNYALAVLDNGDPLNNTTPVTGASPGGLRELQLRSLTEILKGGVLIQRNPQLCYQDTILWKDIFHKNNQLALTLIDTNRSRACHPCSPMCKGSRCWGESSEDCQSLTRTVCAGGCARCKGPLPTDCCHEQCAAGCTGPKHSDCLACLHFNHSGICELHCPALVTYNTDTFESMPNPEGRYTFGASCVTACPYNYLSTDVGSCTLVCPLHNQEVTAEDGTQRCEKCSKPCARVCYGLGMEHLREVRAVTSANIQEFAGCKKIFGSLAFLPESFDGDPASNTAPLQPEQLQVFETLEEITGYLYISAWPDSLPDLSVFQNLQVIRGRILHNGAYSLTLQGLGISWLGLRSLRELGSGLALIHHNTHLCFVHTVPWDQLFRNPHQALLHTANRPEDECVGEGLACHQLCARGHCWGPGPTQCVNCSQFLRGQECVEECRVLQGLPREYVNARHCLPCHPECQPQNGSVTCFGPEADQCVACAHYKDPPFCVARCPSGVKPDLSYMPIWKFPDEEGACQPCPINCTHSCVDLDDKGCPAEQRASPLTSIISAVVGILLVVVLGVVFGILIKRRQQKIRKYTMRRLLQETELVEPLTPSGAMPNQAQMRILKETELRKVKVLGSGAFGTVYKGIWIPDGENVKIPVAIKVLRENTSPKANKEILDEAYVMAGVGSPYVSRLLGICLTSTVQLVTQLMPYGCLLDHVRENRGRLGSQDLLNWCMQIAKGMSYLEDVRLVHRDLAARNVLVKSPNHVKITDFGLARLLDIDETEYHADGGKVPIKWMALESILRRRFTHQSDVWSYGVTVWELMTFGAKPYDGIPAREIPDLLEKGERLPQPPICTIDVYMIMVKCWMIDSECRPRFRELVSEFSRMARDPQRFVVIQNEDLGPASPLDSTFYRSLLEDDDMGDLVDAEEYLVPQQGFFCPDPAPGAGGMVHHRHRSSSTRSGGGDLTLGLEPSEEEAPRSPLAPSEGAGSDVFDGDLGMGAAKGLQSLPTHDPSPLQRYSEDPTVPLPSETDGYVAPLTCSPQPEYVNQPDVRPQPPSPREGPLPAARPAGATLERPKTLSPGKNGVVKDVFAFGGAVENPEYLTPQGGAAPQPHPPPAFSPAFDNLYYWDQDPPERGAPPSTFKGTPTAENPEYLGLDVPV

Consider `O=C1CC(c2ccc(S(=O)(=O)N3CCN(c4ccccc4)CC3)cc2)CN1` (stereo not given), for which the viability was 96% in test [1]; 96% (inactive) in test [3]; 93% (inactive) in test [4]; 96.4% (inactive) in test [5]; 94.6% in test [6] (setting [9]); 96.4% in test [6] (setting [10]). Besides, in test [2], the Her2 level is 90% (inactive). In addition, in test [6] (H69AR cells + 2 uM doxorubicin), the differential viability (reversal) was 1.82% (inactive). For the same compound, the inhibition in test [7] is -7.3% (inactive); in test [8] it was -10% (inactive).

Take `O=C(NCc1ccco1)C1CCN(S(=O)(=O)N2CCC3(CC2)OCCO3)CC1`: the viability in test [1] is 99.5%; in test [3], 99.5% (inactive); in test [4], 118% (inactive); in test [5] it was 100% (inactive); in test [6] (setting [9]) it was 85.8%; in test [6] (setting [10]), 100%. Further, the Her2 level in test [2] is 92% (inactive). Besides, the differential viability (reversal) in test [6] (H69AR cells + 2 uM doxorubicin) was 14.2% (inactive). In addition, the values for the inhibition in test [7] and in test [8] were -6.89% (inactive) and -7.17% (inactive), respectively.

On to `CC(C)CSc1nc2ccccc2n1CC(N)=O`, for which the viability in test [1] is 89.5%; in test [3], 89.5% (inactive); in test [4], 87.6% (inactive); in test [5], 93.4% (inactive); in test [6] (setting [9]), 93.2%; in test [6] (setting [10]), 93.4%. In addition, in test [2], the Her2 level was 96% (inactive). Further, the differential viability (reversal) in test [6] (H69AR cells + 2 uM doxorubicin) is 0.185% (inactive). The figures for the inhibition in test [7] and in test [8] were -0.38% (inactive) and 0.67% (inactive), respectively.

On to `O=C(CCSc1ccccc1)N1CCOCC1`, for which the viability in test [1] is 94%; in test [3], 94% (inactive); in test [4] it was 96.7% (inactive); in test [5], 93.5% (inactive); in test [6] (setting [9]), 94.4%; in test [6] (setting [10]) it was 93.5%. Besides, in test [2], the Her2 level is 98.5% (inactive). The differential viability (reversal) in test [6] (H69AR cells + 2 uM doxorubicin) is -0.87% (inactive). For the same compound, the inhibition in test [7] is -5.39% (inactive); in test [8], -2.13% (inactive).

Consider `COc1cccc(/C=N/n2c(C)nc3ccccc32)c1OC`, for which the viability in test [1] is 91%; in test [3] it was 91% (inactive); in test [4], 52.1% (inactive); in test [5], 91.9% (inactive); in test [6] (setting [9]), 88.3%; in test [6] (setting [10]) it was 91.9%. The Her2 level in test [2] is 93.5% (inactive). Besides, the differential viability (reversal) in test [6] (H69AR cells + 2 uM doxorubicin) is 3.66% (inactive). The inhibition in test [7] was -2.4% (inactive); in test [8], -6.35% (inactive).

Consider `COc1ccc(-c2cc(C(=O)Nc3ccc(C)cc3)no2)cc1`, for which the viability in test [1] is 121%; in test [3], 121% (inactive); in test [4] it was 109% (inactive); in test [5], 99.1% (inactive); in test [6] (setting [9]), 89.7%; in test [6] (setting [10]), 99.1%. Moreover, the Her2 level in test [2] is 114% (inactive). Further, the differential viability (reversal) in test [6] (H69AR cells + 2 uM doxorubicin) is 9.35% (inactive). Further, the inhibition in test [7] is -3.11% (inactive); in test [8] it was 41% (active).

`CCOC(=O)N1CCN(C(=O)CCc2ccc(S(=O)(=O)NCCc3ccccc3)cc2)CC1`: the viability was 89.5% in test [1]; 89.5% (inactive) in test [3]; 87.2% (inactive) in test [4]; 101% (inactive) in test [5]; 83.1% in test [6] (setting [9]); 101% in test [6] (setting [10]). In test [2], the Her2 level is 102% (inactive). For the same compound, the differential viability (reversal) in test [6] (H69AR cells + 2 uM doxorubicin) is 17.6% (inactive). Moreover, the inhibition in test [7] was -0.13% (inactive); in test [8], -4% (inactive).

As to `COc1ccc(C(=O)Nc2cccc(C)c2)cc1S(=O)(=O)N1CCOCC1`, the viability in test [1] was 100%; in test [3], 100% (inactive); in test [4], 108% (inactive); in test [5] it was 93.2% (inactive); in test [6] (setting [9]) it was 85.5%; in test [6] (setting [10]), 93.2%. Moreover, in test [2], the Her2 level is 83% (inactive). Moreover, in test [6] (H69AR cells + 2 uM doxorubicin), the differential viability (reversal) was 7.64% (inactive). For the same compound, the inhibition was -5% (inactive) in test [7] and -5.71% (inactive) in test [8].

As to `COc1cccc(Cn2c(OCC3CCCO3)nc3c2c(=O)n(C)c(=O)n3C)c1` (stereo not given), the viability in test [1] is 86.5%; in test [3], 86.5% (inactive); in test [4], 104% (inactive); in test [5] it was 101% (inactive); in test [6] (setting [9]), 101%; in test [6] (setting [10]) it was 101%. Besides, the Her2 level in test [2] was 86% (inactive). Also, the differential viability (reversal) in test [6] (H69AR cells + 2 uM doxorubicin) is -0.075% (inactive). The values for the inhibition in test [7] and in test [8] were -2.11% (inactive) and 3.77% (inactive), respectively.

For `O=C(NCCCn1ccnc1)c1cnn2c1NC(c1ccccc1)CC2C(F)(F)F` (stereo not given), the viability in test [1] is 93.5%; in test [3] it was 93.5% (inactive); in test [4] it was 88.5% (inactive); in test [5], 105% (inactive); in test [6] (setting [9]) it was 103%; in test [6] (setting [10]) it was 105%. Moreover, in test [2], the Her2 level is 139% (inactive). In test [6] (H69AR cells + 2 uM doxorubicin), the differential viability (reversal) is 1.64% (inactive). The inhibition in test [7] was -0.26% (inactive); in test [8], -15% (inactive).

`CCCn1c(C)cc(C(=O)COc2ncnc3sccc23)c1C`: the viability in test [1] was 89%; in test [3], 89% (inactive); in test [4], 74.1% (inactive); in test [5], 63.8% (inactive); in test [6] (setting [9]) it was 82.3%; in test [6] (setting [10]), 63.8%. Besides, the Her2 level in test [2] was 98.5% (inactive). The differential viability (reversal) in test [6] (H69AR cells + 2 uM doxorubicin) was -18.6% (inactive). For the same compound, the inhibition was 1.3% (inactive) in test [7] and -11.8% (inactive) in test [8].

For `Cc1nnc(SCC(=O)Nc2cc(C(F)(F)F)ccc2N2CCOCC2)o1`, the viability in test [1] is 93%; in test [3], 93% (inactive); in test [4], 93.8% (inactive); in test [5], 86.8% (inactive); in test [6] (setting [9]), 89%; in test [6] (setting [10]), 86.8%. For the same compound, in test [2], the Her2 level is 99% (inactive). The differential viability (reversal) in test [6] (H69AR cells + 2 uM doxorubicin) is -2.25% (inactive). For the same compound, the inhibition in test [7] is -0.13% (inactive); in test [8], -1.83% (inactive).

For `O=C(N1CCN(Cc2ccccc2)CC1)C12CC3CC(CC(C3)C1)C2`, the viability is 83% in test [1]; 83% (inactive) in test [3]; 80.4% (inactive) in test [4]; 83.4% (inactive) in test [5]; 88.9% in test [6] (setting [9]); 83.4% in test [6] (setting [10]). Besides, the Her2 level in test [2] was 98% (inactive). Besides, in test [6] (H69AR cells + 2 uM doxorubicin), the differential viability (reversal) is -5.52% (inactive). The inhibition was -5.54% (inactive) in test [7] and -0.67% (inactive) in test [8].

On to `Cc1cc(C)n2nc(C(=O)NCc3ccco3)nc2n1`, for which the viability was 101% in test [1]; 101% (inactive) in test [3]; 91.4% (inactive) in test [4]; 99% (inactive) in test [5]; 94.5% in test [6] (setting [9]); 99% in test [6] (setting [10]). In addition, the Her2 level in test [2] was 90% (inactive). The differential viability (reversal) in test [6] (H69AR cells + 2 uM doxorubicin) was 4.53% (inactive). In addition, the inhibition is -0.26% (inactive) in test [7] and -5.32% (inactive) in test [8].

In general, viability refers to a read-out of living cells in per cent, often relative to untreated cells. As usually defined, the inhibition is the change of the read-out against control, counted positive when it falls.
